Measurements: article PMC5788414 (Journal of Medicinal Chemistry, 2017)
Values joined by “and” are separate entries in the source; they are usually repeats but may differ in a detail not shown here. Equal values may be shown once. “Also recorded” adds a separate entry of the source.

Tests used:
[1] = test system: BRD2, BRD3, and BRD4 proteins; assay: Western blotting of BET protein levels in RS4; assay type: cell-based, human
acute leukemia model = acute leukemia model in mice ref 23; cited from earlier work
RS4;11 xenograft tumors = assay: Antitumor efficacy in RS4; assay type: in vivo; conditions: mice, 5 mg/kg intravenously
Summary of the method: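 Human RS4;11 leukaemia cells (5 × 10⁶, in 50% Matrigel) were injected subcutaneously on the dorsal side of SCID mice, one tumour per mouse. At ∼100 mm³, mice were randomised to treatment or vehicle groups. The test compound was given at 5 mg/kg IV every other day, three times a week, for 3 weeks. Tumours were measured by calipers 2–3 times weekly (V = LW²/2). Body weight and toxicity signs were monitored.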

[2] = Animal weight and signs of toxicity in RS4; assay type: in vivo; conditions: mice bearing RS4;11 xenografts, 5 mg/kg intravenously, three times a week for 3 weeks
Summary of the method: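 Subcutaneous dorsal xenografts in SCID mice: 5 × 10⁶ RS4;11 cells in 50% Matrigel, one tumor per mouse. Mice randomised to treatment or vehicle groups at ~100 mm³. Dosing was intravenous every other day. Toxicity signs checked daily. Body weight recorded 2–3 times per week during treatment and at least weekly afterwards.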

BRD3 = BRD3 (Homo sapiens, UniProt Q15059); assay: Western blotting of BRD3 protein level in RS4; assay type: cell-based; conditions: RS4;11 cells, Western blot
Summary of the method: (§1)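 RS4;11 cells (2 × 10⁶/well) were treated with the test compound at the indicated concentrations for 3 h or 24 h. Cells were lysed in RIPA buffer with protease inhibitors. Lysate (20 μg per lane) was separated by SDS–PAGE, blotted onto PVDF, and probed with BRD2, BRD3 and BRD4 antibodies, with GAPDH as the loading control.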

RS4;11 cell line [3] = assay: Apoptosis induction by flow cytometry; assay type: cell-based, human; conditions: RS4;11, 24 h treatment
Summary of the method: (§2)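 RS4;11 or MOLM-13 cells were grown in RPMI 1640 with 10% FBS and 1% penicillin–streptomycin at 37 °C, 5% CO₂, and used within three months of thawing. Cells were treated with the test compound at the indicated concentrations for 24 h. They were then stained with annexin V and propidium iodide and analysed by flow cytometry.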

[4] = Drug concentration in plasma; assay type: in vivo, SCID mice
Summary of the method: (§3)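 Female SCID C.B-17 mice bearing RS4;11 tumours received a single 5 mg/kg IV dose in 20% PEG 400, 6% Cremophor EL and 74% PBS. Mice were killed at 1, 3, 6 and 24 h (two mice per time point, three tumours per time point). Plasma came from blood spun at 15 000 rpm for 10 min; tumours were frozen and ground in liquid nitrogen. Samples were kept at −80 °C and assayed by LC–MS/MS on a C18 column.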

[5] = test system: triple-negative human breast cancer; conditions: in vitro and in vivo ref 32; cited from earlier work
[6] = In vitro metabolite identification in mouse liver microsomes; assay type: in vitro ADME; conditions: 10 μM, MLM with β-NADPH, 37 °C, 20 and 40 min
Summary of the method: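 Incubation was quenched with a 3-fold volume of ice-cold acetonitrile, then centrifuged at 15 000 rpm for 10 min; supernatant stored at −80 °C. Negative controls omitted NADPH or used boiled microsomes. Metabolites were identified by tandem mass spectrometry, starting from the parent's product ion spectrum to establish fragmentation.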

RS4;11 cell line [7] = assay: Cell cycle arrest by flow cytometry; assay type: cell-based, human; conditions: RS4;11, 24 h
Summary of the method: (§4)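 Cell cycle was read by propidium iodide staining and flow cytometry after 24 h exposure to the test compound at the indicated concentrations. RS4;11 or MOLM-13 cells were cultured in RPMI 1640 with 10% FBS and 1% penicillin–streptomycin at 37 °C, 5% CO₂, and used within three months of thawing.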

c-Myc [8] = assay: Western blotting of c-Myc level in RS4; assay type: cell-based, human; conditions: for Concentration effectively down-regulating the level of c-Myc: RS4;11 cells, 24 h treatment, Western blot
Summary of the method: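 RS4;11 cells (2 × 10⁶/well) were exposed for 24 h to the test compound at the indicated concentrations. Cells were lysed in RIPA buffer with protease inhibitors. Lysate (20 μg per lane) was separated by SDS–PAGE, transferred to PVDF, and immunoblotted for c-Myc, with GAPDH as the loading control.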

BRD2 = BRD2 (Homo sapiens, UniProt P25440); assay: Western blotting of BRD2 protein level in RS4; assay type: cell-based; conditions: RS4;11 cells, Western blot
Summary of the method: as §1

MOLM-13 cell line [9] = assay: Cell cycle arrest by flow cytometry; assay type: cell-based, human; conditions: MOLM-13, 24 h
Summary of the method: as §4

[10] = test system: BRD2, BRD3, and BRD4 proteins; assay: Pharmacodynamic Western blotting of BET proteins in RS4; assay type: in vivo, SCID mice; conditions: single intravenous dose, 5 mg/kg
Summary of the method: (§5)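 SCID mice bearing RS4;11 xenografts were given one 5 mg/kg IV dose of the test compound and killed at 1, 3, 6 or 24 h; vehicle-treated mice were killed at 6 h. Two mice were used per time point, with one or two tumours each. Lysates were run on 4–20% gels and immunoblotted on PVDF for BRD2–4, c-Myc, PARP and caspase-3. Actin was the loading control, with ECL detection.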

c-Myc [11] = assay: Pharmacodynamic Western blotting of c-Myc in RS4; assay type: in vivo, SCID mice; conditions: single intravenous dose, 5 mg/kg
Summary of the method: as §5

PARP and caspase-3 = assay: Pharmacodynamic Western blotting of PARP and caspase-3 cleavage in RS4; assay type: in vivo, SCID mice; conditions: single intravenous dose, 5 mg/kg
Summary of the method: as §5

MOLM-13 cell line [12] = assay: Apoptosis induction by flow cytometry; assay type: cell-based, human; conditions: MOLM-13, 24 h treatment
Summary of the method: as §2

[13] = Drug concentration in RS4; assay type: in vivo, SCID mice
Summary of the method: as §3

BRD4 = BRD4 (Homo sapiens, UniProt O60885); assay: Western blotting of BRD4 protein level in RS4; assay type: cell-based; conditions: RS4;11 cells
Summary of the method: as §1

BRD2, BRD3, and BRD4 = assay: FP-based competitive binding assays, BET proteins overall; conditions: binding to BRD2, BRD3, BRD4; comparator 1 or 2
[14] = test system: RS4;11 acute leukemia cell line; assay: Cell growth inhibition; assay type: cell-based, human; conditions: comparator 23
[15] = test system: MOLM-13 acute leukemia cell line; assay: Cell growth inhibition; assay type: cell-based, human; conditions: MOLM13; comparator 23
[16] = RS4;11 cells, 3 h treatment, Western blot
[17] = 1 h after single 5 mg/kg intravenous dose
[18] = 3 h after single 5 mg/kg intravenous dose
[19] = 6 h after single 5 mg/kg intravenous dose

BRD3, sequence (Q15059 whole entry): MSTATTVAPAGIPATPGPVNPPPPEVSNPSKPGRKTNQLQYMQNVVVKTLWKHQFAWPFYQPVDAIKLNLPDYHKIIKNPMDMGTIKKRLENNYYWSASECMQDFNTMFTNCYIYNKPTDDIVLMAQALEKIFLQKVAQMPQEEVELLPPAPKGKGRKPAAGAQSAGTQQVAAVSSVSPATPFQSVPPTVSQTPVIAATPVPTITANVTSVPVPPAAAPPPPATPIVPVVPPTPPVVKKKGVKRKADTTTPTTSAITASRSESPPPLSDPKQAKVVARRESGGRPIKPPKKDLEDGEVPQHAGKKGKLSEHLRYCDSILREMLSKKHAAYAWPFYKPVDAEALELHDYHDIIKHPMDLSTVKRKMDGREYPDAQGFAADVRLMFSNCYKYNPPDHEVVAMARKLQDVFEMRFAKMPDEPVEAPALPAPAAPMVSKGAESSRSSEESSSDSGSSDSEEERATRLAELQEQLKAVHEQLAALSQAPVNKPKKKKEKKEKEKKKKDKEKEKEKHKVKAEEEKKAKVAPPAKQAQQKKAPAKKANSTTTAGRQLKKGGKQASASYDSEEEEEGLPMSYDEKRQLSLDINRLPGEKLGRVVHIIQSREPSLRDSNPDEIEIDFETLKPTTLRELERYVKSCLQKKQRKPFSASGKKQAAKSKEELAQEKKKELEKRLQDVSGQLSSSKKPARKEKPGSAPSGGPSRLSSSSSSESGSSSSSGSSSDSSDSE
BRD2, sequence (P25440 whole entry): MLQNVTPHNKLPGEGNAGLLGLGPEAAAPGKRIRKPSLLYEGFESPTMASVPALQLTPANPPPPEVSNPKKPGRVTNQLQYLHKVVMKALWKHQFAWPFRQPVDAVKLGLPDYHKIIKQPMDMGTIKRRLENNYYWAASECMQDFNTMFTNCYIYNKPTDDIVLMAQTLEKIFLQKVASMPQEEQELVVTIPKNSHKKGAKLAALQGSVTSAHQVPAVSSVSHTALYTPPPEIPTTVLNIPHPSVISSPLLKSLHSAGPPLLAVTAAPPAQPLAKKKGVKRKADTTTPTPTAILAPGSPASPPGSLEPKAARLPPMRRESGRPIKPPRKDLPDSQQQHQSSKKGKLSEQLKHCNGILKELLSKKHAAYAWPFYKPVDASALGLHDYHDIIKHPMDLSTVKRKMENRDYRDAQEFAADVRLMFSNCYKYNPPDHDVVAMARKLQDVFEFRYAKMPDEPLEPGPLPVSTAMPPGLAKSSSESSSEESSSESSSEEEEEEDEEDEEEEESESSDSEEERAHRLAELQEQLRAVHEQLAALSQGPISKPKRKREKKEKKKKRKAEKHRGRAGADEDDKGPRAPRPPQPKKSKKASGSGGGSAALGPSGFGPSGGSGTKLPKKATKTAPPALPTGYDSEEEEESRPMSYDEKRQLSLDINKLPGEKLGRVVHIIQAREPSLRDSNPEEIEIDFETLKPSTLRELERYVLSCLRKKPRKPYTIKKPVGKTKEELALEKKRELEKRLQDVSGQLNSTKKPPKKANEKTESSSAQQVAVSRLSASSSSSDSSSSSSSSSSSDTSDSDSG

SMILES: Cc1sc2c(c1C)C(c1ccc(Cl)cc1)=N[C@@H](CC(=O)NCCCCNC(=O)COc1cccc3c1C(=O)N(C1CCC(=O)NC1=O)C3=O)c1nnc(C)n1-2 (stereo partly shown) [Compound 4, dBET1, reference compound]
- Effect on the level of BRD2, BRD3, and BRD4 proteins [1, 16]: effectively decrease
- Inhibition of tumor growth in vivo compared with 1 (acute leukemia model): more effective

SMILES: CCn1nc(C2CC2)cc1Nc1nc(C(=O)NCCCCCc2cccc3c2CN(C2CCC(=O)NC2=O)C3=O)nc2[nH]c3cc(-c4c(C)noc4C)c(OC)cc3c12 (stereo not shown) [Compound 23, 4-((3-Cyclopropyl-1-ethyl-1H-pyrazol-5-yl)amino)-7-(3,5-dimethylisoxazol-4-yl)-N-(5-(2-(2,6-dioxopiperidin-3-yl)-1-oxoisoindolin-4-yl)pentyl)-6-methoxy-9H-pyrimido[4,5-b]indole-2-carboxamide]
- Antitumor activity against RS4;11 xenograft tumors (RS4;11 xenograft tumors): rapid tumor regression
- Animal weight loss or signs of toxicity [2]: no animal weight loss or other signs of toxicity; also recorded: minimal body weight change; also recorded: no signs of toxicity
- Lowest concentration effective in decreasing the level of BRD3 protein (BRD3; 3 h treatment): 0.1 nM
- Lowest concentration effectively reducing the level of BRD3 protein (BRD3; 24 h treatment): 0.1 nM
- Concentration inducing robust apoptosis (RS4;11 cell line [3]): 3 to 10 nM
- concn in plasma, individual mice [4, 17]: 362 ng/mL
- concn in plasma, individual mice [4, 18]: 76.1 ng/mL
- concn in plasma, individual mice [4, 19]: 7.4 ng/mL
- Activity against triple-negative human breast cancer [5]: very potent and efficacious
- Major metabolite in mouse liver microsomes [6]: mono- or dihydroxylated product occurring in the alkyl chain in the linker
- Concentration effective in inducing cell cycle arrest (RS4;11 cell line [7]): 0.3 nM
- times more potent than 8 in down-regulation of c-Myc protein (c-Myc [8]; RS4;11 cell line, comparator 8): > 1000 times
- Concentration effectively down-regulating the level of c-Myc (c-Myc [8]): 0.1 nM
- Lowest concentration effective in decreasing the level of BRD2 protein (BRD2; 3 h treatment): 0.3 nM
- Lowest concentration effectively reducing the level of BRD2 protein (BRD2; 24 h treatment): 0.1 nM
- Lowest concentrations effective in decreasing the level of BRD2, BRD3, and BRD4 proteins [1, 16]: 0.1 to 0.3 nM
- Concentrations inducing degradation of BRD2, BRD3, and BRD4 proteins ([1]; RS4;11 leukemia cells): 30 to 100 pM
- Concentration effective in inducing cell cycle arrest (MOLM-13 cell line [9]): 1 to 3 nM
- Duration of reduction of BRD2, BRD3, and BRD4 proteins in tumor tissue [10]: > 24 h
- Onset of reduction of BRD2, BRD3, and BRD4 proteins in tumor tissue [10]: 1 h
- Duration of c-Myc down-regulation in tumor tissue (c-Myc [11]): at least 6 h
- Onset of cleavage of PARP and caspase-3 in tumor tissue (PARP and caspase-3): 3 h
- Time of peak cleavage of PARP and caspase-3 in tumor tissue (PARP and caspase-3): 6 h
- Concentration inducing robust apoptosis (MOLM-13 cell line [12]): 3 to 10 nM
- concn in tumor, individual tumor [13, 17]: 123 ng/g and 240.5 ng/g
- concn in tumor, individual tumor [13, 18]: 89 ng/g and 120.5 ng/g
- concn in tumor, individual tumor [13, 19]: 31.9 ng/g
- Lowest concentration effective in decreasing the level of BRD4 protein (BRD4; 3 h treatment, Western blot): 0.3 nM
- Lowest concentration degrading BRD4 protein (BRD4; 24 h treatment): 30 pM
- Lowest concentration effectively reducing the level of BRD4 protein (BRD4; 24 h treatment, Western blot): 0.03 nM

SMILES: CCn1nc(C2CC2)cc1Nc1nc(C(=O)NC)nc2[nH]c3cc(-c4c(C)noc4C)c(OC)cc3c12 [Compound 8, 4-((3-Cyclopropyl-1-ethyl-1H-pyrazol-5-yl)amino)-7-(3,5-dimethylisoxazol-4-yl)-6-methoxy-N-methyl-9H-pyrimido[4,5-b]indole-2-carboxamide]
- Concentration inducing robust apoptosis (RS4;11 cell line [3]): > 300 nM
- Concentration effective in inducing cell cycle arrest (RS4;11 cell line [7]): 30 nM
- Concentration effectively down-regulating the level of c-Myc (c-Myc [8]): 300 to 1000 nM
- times more potent than 1 or 2 in binding (BRD2, BRD3, and BRD4): > 10 times
- Effect of pretreatment on degradation of BRD2, BRD3, and BRD4 induced by 23 ([1]; RS4;11 cells, 2 h pretreatment, then 3 h treatment with 23 at 1 nM): effectively blocks
- Effect on the level of BRD2–4 proteins ([1]; RS4;11 cells, 3 h, at both 100 and 300 nM): fails to decrease
- Effect on the level of BRD2–4 proteins ([1]; RS4;11 cells, 24 h, all concentrations tested (30–1000 nM)): no effect
- Concentration effective in inducing cell cycle arrest (MOLM-13 cell line [9]): 30 to 100 nM
- Concentration inducing robust apoptosis (MOLM-13 cell line [12]): > 300 nM

SMILES: COc1cc2c(cc1-c1c(C)noc1C)[nH]c1nc(C(=O)NCCCCCc3cccc4c3CN(C3CCC(=O)NC3=O)C4=O)ncc12 (stereo not shown) [Compound 27, 7-(3,5-Dimethylisoxazol-4-yl)-N-(5-(2-(2,6-dioxopiperidin-3-yl)-1-oxoisoindolin-4-yl)pentyl)-6-methoxy-9H-pyrimido[4,5-b]indole-2-carboxamide]
- times less potent than 23 in cell growth inhibition [14]: > 10 000 times
- times less potent than 23 in cell growth inhibition [15]: > 400 times
